The record followed here is ChEMBL document CHEMBL1132188, “Probes for narcotic receptor mediated phenomena. 26. Synthesis and biological evaluation of diarylmethylpiperazines and diarylmethylpiperidines as novel, nonpeptidic delta opioid receptor ligands” (J Med Chem, 1999).

A short description of experiment [1]: Ki ratio of mu to delta receptor.
Experiment [2] addresses T1, Delta-type opioid receptor (Rattus norvegicus, UniProt P33533). As to the kind of experiment: In vitro binding affinity to Opioid receptor delta 1 in rat brain membranes by [3H]DADLE (Tyr-D-Ala-Gly-Phe-D-Leu) displacement. It counts as cell membranes. The procedure, abridged:
(§1)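 [3H]DADLE (2 nM) was bound to daily-prepared rat brain membranes for 2 h at 25 °C in 50 mM Tris-HCl pH 7.4 with 100 mM choline chloride, 3 mM MnCl2, DAMGO to block mu sites, and protease inhibitor cocktail. Nonspecific binding was defined with 20 µM levallorphan. Ten drug concentrations were run twice. Ki from IC50 by Cheng–Prusoff.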

Experiment [3] has as its target Mu-type opioid receptor (Cavia porcellus, UniProt P97266). As to the kind of experiment: Agonist activity using strips of guinea pig ileum longitudinal muscle myenteric plexus. In kind it is functional, tissue-based. The procedure, abridged:
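Longitudinal muscle–myenteric plexus strips from male Hartley guinea pigs (250–500 g) at 1 g tension in Krebs bicarbonate, 37 °C, 95% O2/5% CO2. Transmural stimulation at 0.1 Hz, 0.4 ms pulses, supramaximal voltage. Cumulative agonist doses; % inhibition of contraction height. IC50 by nonlinear least squares.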

Experiment [4] addresses T2, Kappa-type opioid receptor (Cavia porcellus, UniProt P41144). In words: In vitro radioligand binding assay, for inhibition of [3H]U-69593 binding to Opioid receptor kappa 1, in guinea pig brain membranes, at highest concentration of 7000 nM tested. In kind it is cell membranes. In outline: (§2)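 Guinea pig brain membranes were homogenised in ice-cold 10 mM Tris-HCl pH 7.0, centrifuged twice at 30000g, and resuspended in 50 mM Tris-HCl pH 7.4. [3H]U69,593 (2 nM) was incubated 2 h at 25 °C with protease inhibitor cocktail and 1 µg/mL captopril. Nonspecific binding was defined with 1 µM U69,593. Ten drug concentrations were run twice. Ki = IC50/(1+[L]/Kd).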

Experiment [5] deals with Delta-type opioid receptor (Mus musculus, UniProt P32300). As to the kind of experiment: Agonist activity using electrically induced smooth muscle contraction of mouse vas deferens. In kind it is functional.
Chain of Delta-type opioid receptor (Mus musculus, UniProt P32300) (P32300 whole entry): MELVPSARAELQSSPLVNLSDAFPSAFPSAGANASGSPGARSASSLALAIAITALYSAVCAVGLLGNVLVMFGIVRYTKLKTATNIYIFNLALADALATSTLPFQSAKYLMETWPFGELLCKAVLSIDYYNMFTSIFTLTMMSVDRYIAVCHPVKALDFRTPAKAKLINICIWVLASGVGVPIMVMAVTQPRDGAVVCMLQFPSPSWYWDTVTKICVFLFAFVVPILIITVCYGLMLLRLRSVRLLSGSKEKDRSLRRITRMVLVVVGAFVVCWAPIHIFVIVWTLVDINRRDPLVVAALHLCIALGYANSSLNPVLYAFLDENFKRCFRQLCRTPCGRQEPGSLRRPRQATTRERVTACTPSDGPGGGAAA
Experiment [6] is described as follows: IC50 ratio of mu to delta receptor.
Experiment [7] deals with T3, Mu-type opioid receptor (Rattus norvegicus, UniProt P33535). In words: In vitro radioligand binding assay, for inhibition of [3H]DAMGO (Tyr-D-Ala-Gly-(Me)-Phe-Gly-ol) binding to Opioid receptor mu 1 in rat brain membranes at highest concentration of 6800 nM tested. It counts as cell membranes. In outline: (§3)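 Rat brain membranes prepared daily: homogenised in ice-cold 10 mM Tris-HCl pH 7.0, centrifuged twice at 30000g for 10 min, resuspended in 50 mM Tris-HCl pH 7.4. Incubation 2 h at 25 °C in 50 mM Tris-HCl pH 7.4 with protease inhibitor cocktail. Nonspecific binding was defined with 20 µM levallorphan. Ten drug concentrations were run twice. Ki = IC50/(1+[L]/Kd).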
T3 sequence (P33535 whole entry): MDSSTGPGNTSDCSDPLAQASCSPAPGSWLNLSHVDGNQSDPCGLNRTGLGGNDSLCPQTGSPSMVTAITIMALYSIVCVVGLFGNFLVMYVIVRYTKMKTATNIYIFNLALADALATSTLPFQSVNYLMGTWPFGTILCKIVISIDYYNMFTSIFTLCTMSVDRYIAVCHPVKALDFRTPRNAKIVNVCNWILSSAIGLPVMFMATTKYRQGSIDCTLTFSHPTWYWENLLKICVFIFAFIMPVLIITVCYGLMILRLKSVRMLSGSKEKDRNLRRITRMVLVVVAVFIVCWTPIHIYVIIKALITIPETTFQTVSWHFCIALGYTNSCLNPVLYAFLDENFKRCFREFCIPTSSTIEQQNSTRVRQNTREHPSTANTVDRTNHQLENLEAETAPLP

Experiment [8] has as its target T1, Delta-type opioid receptor. As to the kind of experiment: In vitro radioligand binding assay, for inhibition of [3H]DADLE (Tyr-D-Ala-Gly-Phe-D-Leu) binding to Opioid receptor delta 1, in rat brain membranes at highest concentration of 1700 nM tested. It counts as cell membranes. The procedure, abridged:
as §1

For experiment [9], the target named is T2, Kappa-type opioid receptor. As to the kind of experiment: In vitro radioligand binding assay, for inhibition of [3H]U-69593 binding to Opioid receptor kappa 1, in guinea pig brain membranes, at highest concentration of 8000 nM tested. It counts as cell membranes. The procedure, abridged: as §2
Experiment [10] concerns the target T3, Mu-type opioid receptor. In words: In vitro radioligand binding assay, for inhibition of [3H]DAMGO (Tyr-D-Ala-Gly-(Me)-Phe-Gly-ol) binding to Opioid receptor mu 1 in rat brain membranes at highest concentration of 6300 nM tested. In kind it is cell membranes. In outline:
as §3

For experiment [11], the target named is T2, Kappa-type opioid receptor. In words: In vitro radioligand binding assay, for inhibition of [3H]U-69593 binding to Opioid receptor kappa 1, in guinea pig brain membranes. It counts as cell membranes. The procedure, abridged:
as §2

Experiment [12] has as its target T3, Mu-type opioid receptor. As to the kind of experiment: In vitro radioligand binding assay, for inhibition of [3H]DAMGO (Tyr-D-Ala-Gly-(Me)-Phe-Gly-ol) binding to Opioid receptor mu 1 in rat brain membranes. In kind it is cell membranes. The procedure, abridged:
as §3

Experiment [13] concerns the target T3, Mu-type opioid receptor. As to the kind of experiment: In vitro radioligand binding assay, for inhibition of [3H]DAMGO (Tyr-D-Ala-Gly-(Me)-Phe-Gly-ol) binding to Opioid receptor mu 1 in rat brain membranes at highest concentration of 5600 nM tested. In kind it is cell membranes. The procedure, abridged:
as §3

Experiment [14] has as its target T3, Mu-type opioid receptor. In words: In vitro radioligand binding assay, for inhibition of [3H]-DAMGO (Tyr-D-Ala-Gly-(Me)-Phe-Gly-ol) binding to Opioid receptor mu 1 in rat brain membranes at highest concentration of 6600 nM tested. In kind it is cell membranes. In outline:
as §3

T1 sequence (P33533 whole entry): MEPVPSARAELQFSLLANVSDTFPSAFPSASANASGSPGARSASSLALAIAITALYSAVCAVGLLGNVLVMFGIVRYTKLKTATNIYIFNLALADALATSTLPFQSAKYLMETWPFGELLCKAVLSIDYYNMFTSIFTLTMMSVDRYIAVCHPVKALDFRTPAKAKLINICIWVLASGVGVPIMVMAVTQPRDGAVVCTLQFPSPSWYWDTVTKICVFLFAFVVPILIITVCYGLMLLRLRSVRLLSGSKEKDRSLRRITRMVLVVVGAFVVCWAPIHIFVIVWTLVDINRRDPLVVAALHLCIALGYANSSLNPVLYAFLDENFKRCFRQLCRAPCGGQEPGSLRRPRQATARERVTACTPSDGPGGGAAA
Chain of Mu-type opioid receptor (Cavia porcellus, UniProt P97266) (P97266 whole entry): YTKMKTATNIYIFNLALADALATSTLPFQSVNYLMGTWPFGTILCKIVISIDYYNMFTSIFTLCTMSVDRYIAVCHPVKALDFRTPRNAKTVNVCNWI
T2 sequence (P41144 whole entry): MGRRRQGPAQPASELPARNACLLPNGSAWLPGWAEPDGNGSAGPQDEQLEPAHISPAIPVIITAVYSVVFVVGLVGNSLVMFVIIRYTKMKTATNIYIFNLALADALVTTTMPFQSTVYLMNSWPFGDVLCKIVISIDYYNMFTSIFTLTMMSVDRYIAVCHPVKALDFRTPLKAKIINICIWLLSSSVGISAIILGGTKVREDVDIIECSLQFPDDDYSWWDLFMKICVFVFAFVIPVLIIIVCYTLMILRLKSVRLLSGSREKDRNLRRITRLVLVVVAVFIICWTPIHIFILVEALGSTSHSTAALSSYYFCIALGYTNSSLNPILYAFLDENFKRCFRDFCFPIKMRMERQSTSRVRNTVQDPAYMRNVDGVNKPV

For the compound `CCN(CC)C(=O)c1ccc(C(c2ccccc2)N2CCN(Cc3ccccc3)CC2)cc1` (stereo not drawn), the Ki ratio in experiment [1] was > 4500. In addition, the Ki in [2] amounted to 0.00148 µM; in experiment [4], 2 µM; on Mu-type opioid receptor [7] it was 10 µM. In addition, the IC50 at Mu-type opioid receptor [3] turned out to be 9.85 µM; in experiment [5] it was 0.0257 µM. The Ratio in experiment [6] came out at 382.
Take `CCN(CC)C(=O)c1ccc(C(c2ccccc2)N2CCCCC2)cc1` (stereo not drawn): the Ki ratio in experiment [1] is > 4. Moreover, the Ki came to 10 µM in experiment [4], 3 µM in experiment [8] and 10 µM on Mu-type opioid receptor [7].
Regarding `CCN(CC)C(=O)c1ccc(C(c2ccccc2)N2CCNCC2)cc1` (stereo not drawn), the Ki ratio in [1] is > 1400. The Ki in [2] came out at 0.00485 µM; at Mu-type opioid receptor [7], 10 µM.
As to `CCN(CC)C(=O)c1ccc(C(OCCN(C)C)c2cccc(OC)c2)cc1` (stereo not drawn), the Ki ratio in experiment [1] was > 20. For the same compound, the Ki in [2] is 0.258 µM; in [9] it was 10 µM; at Mu-type opioid receptor [7], 10 µM.
As to `CCCN1CCN(C(c2ccccc2)c2ccc(C(=O)N(CC)CC)cc2)CC1` (stereo not drawn), the Ki ratio in [1] was > 150. The figures for the Ki (in experiment [2]; in experiment [4]; on Mu-type opioid receptor [7]) were 0.0442 µM, 10 µM and 10 µM, respectively.
On to `C=CCN1CCC(C(c2ccc(C(=O)N(CC)CC)cc2)c2cccc(OC)c2)CC1` (stereo not drawn), for which the Ki ratio in experiment [1] was > 200. Also, the values for the Ki (on Mu-type opioid receptor [10]; in experiment [2]; in experiment [9]) were 10 µM, 0.027 µM and 10 µM, respectively.
`CCN(CC)C(=O)c1ccc(C(=C2CCN(Cc3ccccc3)CC2)c2cccc(OC)c2)cc1`: the Ki ratio in [1] was > 500. Further, the Ki at Mu-type opioid receptor [10] was 10 µM; in experiment [2], 0.012 µM; in experiment [11], 7.65 µM.
On to `C=CCN1CCN(C(c2ccc(C(=O)N(CC)CC)cc2)c2cccc(OC)c2)CC1` (stereo not drawn), for which, in experiment [1], the Ki ratio was > 230. Besides, the results for the Ki (in [2]; in experiment [11]; at Mu-type opioid receptor [12]) were 0.027 µM, 10 µM and 10 µM, respectively. Also, the IC50 was 20.3 µM on Mu-type opioid receptor [3] and 0.0331 µM in [5]. Moreover, in experiment [6], the Ratio is 610.
`C=CCN1C[C@H](C)N([C@@H](c2ccccc2)c2ccc(C(=O)N(CC)CC)cc2)C[C@H]1C`: the Ki ratio in experiment [1] was > 3600. The Ki came out at 0.0005 µM in experiment [2], 3 µM in [11] and 3 µM on Mu-type opioid receptor [12]. Moreover, the Ratio in experiment [6] is 813.
Consider `CCN(CC)C(=O)c1ccc(C(=C2CCNCC2)c2cccc(OC)c2)cc1`, for which the Ki ratio in [1] was > 1200. In addition, the inhibition constant Ki at Mu-type opioid receptor [10] amounted to 10 µM; in experiment [2] it was 0.005 µM; in [9] it was 10 µM. The results for the IC50 (at Mu-type opioid receptor [3]; in experiment [5]) were 27.7 µM and 0.125 µM, respectively. Further, the Ratio in [6] turned out to be 220.
As for `CCN(CC)C(=O)c1ccc(C(c2cccc(OC)c2)C2CCNCC2)cc1` (stereo not drawn), the Ki ratio in experiment [1] was > 300. Also, the Ki at Mu-type opioid receptor [10] was 10 µM; in experiment [2], 0.02 µM; in experiment [9] it was 10 µM.
`CCN(CC)C(=O)c1ccc(C(NCCN(C)C)c2cccc(OC)c2)cc1` (stereo not drawn): the Ki ratio in [1] was > 10. In addition, the figures for the Ki (in experiment [2]; in experiment [9]; at Mu-type opioid receptor [7]) were 0.622 µM, 10 µM and 10 µM, respectively.
Turning to `CCN(CC)C(=O)c1ccc(C(c2cccc(OC)c2)C2CCN(C)CC2)cc1` (stereo not drawn), the Ki ratio in experiment [1] is > 15. In addition, the Ki on Mu-type opioid receptor [10] came out at 10 µM; in [2], 0.328 µM; in experiment [9], 10 µM.
`CCN(CC)C(=O)c1ccc(C(c2cccc(OC)c2)N(C)CCN(C)C)cc1` (stereo not drawn): in experiment [1], the Ki ratio is > 20. The Ki in experiment [2] is 0.248 µM; in experiment [9], 10 µM; at Mu-type opioid receptor [7], 10 µM.
Turning to `CCN(CC)C(=O)c1ccc(C(c2ccccc2)N2CCN(C)CC2)cc1` (stereo not drawn), the Ki ratio in experiment [1] is > 130. The figures for the Ki (in [2]; in [4]; on Mu-type opioid receptor [13]) were 0.0432 µM, 10 µM and 10 µM, respectively.
With `C=CCN1C[C@H](C)N([C@H](c2ccc(C(=O)N(CC)CC)cc2)c2cccc(OC)c2)C[C@H]1C` [SNC-80], the Ki in [11] amounted to 11.7 µM; on Mu-type opioid receptor [12] it was 3.97 µM.
Regarding `CCN(CC)C(=O)c1ccc(C(c2ccccc2)N2CCOCC2)cc1` (stereo not drawn), the Ki ratio in experiment [1] is > 4. In addition, the values for the Ki (in experiment [4]; in experiment [8]; at Mu-type opioid receptor [7]) were 10 µM, 3 µM and 10 µM, respectively.
As for `C=CCN1CCN(C(c2ccccc2)c2ccc(C(=O)N(CC)CC)cc2)CC1` (stereo not drawn), the Ki ratio in experiment [1] is > 600. The figures for the Ki (at Mu-type opioid receptor [14]; in [2]) were 10 µM and 0.0105 µM, respectively.
